Assay results as given in ChEMBL document CHEMBL1148471, “Synthesis of mono- and bisdihydrodipyridopyrazines and assessment of their DNA binding and cytotoxic properties” (J Med Chem, 2004).
Values belong to the compound of their own block, whether it stands above or below them. The source made the active and inactive calls. The rule behind the calls is not given here.

Assays:
[1] = system: L1210; test: Inhibitory concentration against L1210 murine leukemia cell line; assay type: functional, cell-based; details: Mus musculus
Method in brief: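 L1210 cells grown in RPMI 1640 with 10% fetal calf serum, 2 mM L-glutamine, penicillin/streptomycin and 10 mM HEPES (pH 7.4). Cells exposed 48 h to graded concentrations (nine serial dilutions, triplicate). Viability read by microculture tetrazolium assay. IC50 = concentration reducing optical density by 50% versus untreated controls.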

[2] = system: L1210; test: Percentage of L1210 cell line in S-phase of cell cycle at 100 uM; assay type: functional, Mus musculus
Method in brief: (§1)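 L1210 cells (2.5 × 10^5 cells/mL) incubated 21 h with compound at the stated concentration. Cells fixed in 70% ethanol, then stained 30 min at 20 °C in PBS with 100 µg/mL RNase and 25 µg/mL propidium iodide. Flow cytometry on 10^4 cells per sample, 488 nm excitation, 615 nm long-pass emission. Output is the percentage of cells in each cycle phase.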

[3] = system: L1210; test: Percentage of L1210 cell line in G2M-phase of cell cycle at 100 uM; assay type: functional, Mus musculus; method in brief: as §1
[4] = system: L1210; test: Toxicity of compound was tested at 25 uM;Toxic; assay type: cell-based; details: mouse, l1210, 25 µM
[5] = system: L1210; test: Percentage of L1210 cell line in S-phase of cell cycle at 100 uM; NS = no specific effect (toxic at 10 uM); assay type: functional, cell-based; details: Mus musculus; method in brief: as §1
[6] = system: L1210; test: Percentage of L1210 cell line in G1-phase of cell cycle at 25 uM; assay type: functional, Mus musculus; method in brief: as §1
[7] = system: L1210; test: Percentage of L1210 cell line in G2M-phase of cell cycle at 5 uM; assay type: functional, Mus musculus; method in brief: as §1
[8] = system: L1210; test: Percentage of L1210 cell line in 8 N-phase of cell cycle at 10 uM; assay type: functional, Mus musculus; method in brief: as §1
[9] = system: L1210; test: Percentage of L1210 cell line in G2M-phase of cell cycle at 10 uM; assay type: functional, Mus musculus; method in brief: as §1
[10] = system: L1210; test: Percentage of L1210 cell line in G2M-phase of cell cycle at 20 uM; assay type: functional, Mus musculus; method in brief: as §1
[11] = system: L1210; test: Percentage of L1210 cell line in S-phase of cell cycle at 100 uM; NS = no specific effect (toxic at 5 uM); assay type: functional, cell-based; details: Mus musculus; method in brief: as §1
[12] = system: L1210; test: Percentage of L1210 cell line in G2M-phase of cell cycle at 2 uM; assay type: functional, Mus musculus; method in brief: as §1
[13] = system: L1210; test: Percentage of L1210 cell line in G2M-phase of cell cycle at 1 uM; assay type: functional, Mus musculus; method in brief: as §1
[14] = system: L1210; test: Percentage of L1210 cell line in 8 N-phase of cell cycle at 1 uM; assay type: functional, Mus musculus; method in brief: as §1
[15] = system: L1210; test: Percentage of L1210 cell line in 8 N-phase of cell cycle at 1 uM; Toxic; assay type: toxicity, cell-based; details: mouse, l1210, 1 µM; method in brief: as §1
[16] = system: L1210; test: Percentage of L1210 cell line in 8 N-phase of cell cycle at 0.5 uM; assay type: functional, Mus musculus; method in brief: as §1
[17] = system: L1210; test: Percentage of L1210 cell line in G2M-phase of cell cycle at 0.5 uM; assay type: functional, Mus musculus; method in brief: as §1
[18] = system: L1210; test: Percentage of L1210 cell line in 8 N-phase of cell cycle at 5 uM; assay type: functional, Mus musculus; method in brief: as §1
[19] = system: L1210; test: Percentage of L1210 cell line in S-phase of cell cycle at 100 uM; NS = no specific effect (toxic at 2 uM); assay type: functional, cell-based; details: Mus musculus; method in brief: as §1
[20] = system: L1210; test: Percentage of L1210 cell line in G2M-phase of cell cycle at 50 uM; assay type: functional, Mus musculus; method in brief: as §1
[21] = system: L1210; test: Percentage of L1210 cell line in G2M-phase of cell cycle at 25 uM; assay type: functional, Mus musculus; method in brief: as §1

IC50 [1]: 34 µM
SMILES: CN1c2cccnc2N(C)c2ncccc21
Activity [2]: 49% | Activity [3]: 34%

IC50 [1]: 0.5 µM
SMILES: CN(C)CCCCCNCc1ccc2c(n1)N(C)c1ncccc1N2C
Activity [4]: Toxic

IC50 [1]: 4 µM
SMILES: CN1c2ccc(CNCCCNCc3ccc4c(n3)N(C)c3cccnc3N4C)nc2N(C)c2cccnc21
Activity [5]: inactive

IC50 [1]: 26.7 µM
SMILES: CN(C)CCNCc1ccc2c(n1)N(C)c1cccnc1N2C
Activity [6]: 55%

IC50 [1]: 0.71 µM
SMILES: CN1c2cccnc2N(C)c2nc(CNCCCNCCCCNCCCNCc3ccc4c(n3)N(C)c3ncccc3N4C)ccc21
Activity [7]: 72%

IC50 [1]: 21.1 µM
SMILES: CN(C)CCC(=O)NCc1ccc2c(n1)N(C)c1ncccc1N2C

IC50 [1]: 11.3 µM
SMILES: CN(C)CCNCc1ccc2c(n1)N(C)c1ncccc1N2C
Activity [8]: 4% | Activity [9]: 47%

IC50 [1]: 4.1 µM
SMILES: CN1c2cccnc2N(C)c2nc(CNCCNCCNCCNCc3ccc4c(n3)N(C)c3ncccc3N4C)ccc21
Activity [10]: 70%

IC50 [1]: 0.71 µM
SMILES: CN1c2cccnc2N(C)c2nc(CNCCCCCCCNCc3ccc4c(n3)N(C)c3ncccc3N4C)ccc21
Activity [11]: inactive

IC50 [1]: 31.1 µM
SMILES: CN1c2cccnc2N(C)c2cccnc21
Activity [2]: 51%

IC50 [1]: 0.48 µM
SMILES: CN1c2cccnc2N(C)c2nc(CNCCCNCc3ccc4c(n3)N(C)c3cccnc3N4C)ccc21
Activity [12]: 66%

IC50 [1]: 0.36 µM
SMILES: CN1c2cccnc2N(C)c2nc(CNCCCNCCCNCc3ccc4c(n3)N(C)c3ncccc3N4C)ccc21
Activity [13]: 65% | Activity [14]: 18%

IC50 [1]: 20 µM
SMILES: CN1c2cccnc2N(C)c2nc(C=O)ccc21

IC50 [1]: 0.43 µM
SMILES: CN1c2cccnc2N(C)c2nc(CNCCCNCc3ccc4c(n3)N(C)c3ncccc3N4C)ccc21
Activity [13]: 68%

IC50 [1]: 1.7 µM
SMILES: CN(C)CCCNC(=O)c1ccc2c(n1)N(C)c1ncccc1N2C
Activity [9]: 67%

IC50 [1]: 11.5 µM
SMILES: CN(C)CCCN(C)Cc1ccc2c(n1)N(C)c1ncccc1N2C

IC50 [1]: 0.14 µM
SMILES: CN1c2cccnc2N(C)c2nc(CNCCCN)ccc21
Activity [13]: 65% | Activity [15]: Toxic

IC50 [1]: 0.14 µM
SMILES: CN(C)CCCCNCc1ccc2c(n1)N(C)c1ncccc1N2C
Activity [16]: 32% | Activity [17]: 54%

IC50 [1]: 0.68 µM
SMILES: CN1c2cccnc2N(C)c2nc(CNCCCOCCCNCc3ccc4c(n3)N(C)c3ncccc3N4C)ccc21
Activity [7]: 78% | Activity [18]: 18%

IC50 [1]: 2.7 µM
SMILES: CN1c2cccnc2N(C)c2nc(CNCCNCc3ccc4c(n3)N(C)c3ncccc3N4C)ccc21
Activity [9]: 79%

IC50 [1]: 0.5 µM
SMILES: CN1c2ccc(CNCCCCCCCNCc3ccc4c(n3)N(C)c3cccnc3N4C)nc2N(C)c2cccnc21
Activity [19]: inactive

IC50 [1]: 3.5 µM
SMILES: CN(CCCNCc1ccc2c(n1)N(C)c1cccnc1N2C)CCCNCc1ccc2c(n1)N(C)c1cccnc1N2C
Activity [5]: inactive

IC50 [1]: 21.6 µM
SMILES: CN1c2ccc(C=O)nc2N(C)c2cccnc21
Activity [20]: 90%

IC50 [1]: 0.17 µM
SMILES: CN(C)CCCNCc1ccc2c(n1)N(C)c1ncccc1N2C
Activity [13]: 66% | Activity [14]: 14%

IC50 [1]: 1.7 µM
SMILES: CN1c2cccnc2N(C)c2nc(CNCCCCNCc3ccc4c(n3)N(C)c3ncccc3N4C)ccc21
Activity ([11]; in the assay text read “at 5 uM” for “at 100 uM”): inactive

IC50 [1]: 9.2 µM
SMILES: CN(C)CCCNCc1ccc2c(n1)N(C)c1cccnc1N2C
Activity [21]: 39%
